# Hits are enriched below; roughly 1.4% of the tested compounds scored in any of these assays.
# MsrA inh – bovine MsrA enzyme inhibitors, primary screen, biochemical, absorbance, HTS; Methionine sulfoxide reductase A (Bos taurus); purified bovine MsrA, absorbance read-out; inhibition, % at 15.5 µM; 360,000 compounds, 0.75% hits; in the data active = inhibition above about 4.5%;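 note: 0% = vehicle wells with enzyme and 100% = reference inhibitor wells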
# MsrA act – bovine MsrA enzyme activators, primary screen, biochemical, absorbance, HTS. Methionine sulfoxide reductase A (Bos taurus). purified bovine MsrA, absorbance read-out. activation, % at 10.6 µM. 360,000 compounds, 0.3% hits. AID 602163, 2012; in the data active = activation above about 7.5%;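 note: 0% = vehicle and 100% = reference activator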
# ASAP1 inh – inhibitors of human ASAP1 ArfGAP activity, primary screen, biochemical, fluorescence polarization | Arf-GAP with SH3 domain, ANK repeat and PH domain-containing protein 1 (Homo sapiens), … | ASAP1-stimulated ARF1 GTP hydrolysis, GDP FP detection | inhibition, % at 16.5 µM | 360,000 compounds, 0.19% hits | AID 624377, 2012; in the data active = inhibition above about 25%;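 note: 0% = vehicle with enzyme and substrate and 100% = no enzyme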
# ARFGAP1 inhibitor – inhibitors of rat ARFGAP1 GAP activity, primary screen, biochemical, fluorescence polarization, GDP tracer. ADP-ribosylation factor GTPase-activating protein 1 (Rattus norvegicus), Q62848. Arfgap1-stimulated ARF1 GTP hydrolysis, GDP FP detection. inhibition, % at 16.5 µM. 360,000 compounds, 0.26% hits. AID 651572, 2012;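 active = inhibition above a per-plate limit, mean inhibition of low control wells plus 3 SD, cut at about 25% in these data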;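 note: 0% = DMSO wells with enzyme and 100% = wells lacking Arfgap1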
# Target sequence (Q62848 1-136 limits assumed): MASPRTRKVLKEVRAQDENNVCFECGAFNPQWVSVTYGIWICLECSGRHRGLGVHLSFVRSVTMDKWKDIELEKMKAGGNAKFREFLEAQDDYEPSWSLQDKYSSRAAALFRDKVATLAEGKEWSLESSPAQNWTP
#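 system = rat Arfgap1 catalytic domain, aa 1-136 | technique = FP, GDP Alexa 633 tracer displaced from anti-GDP antibody, 620/688 nm | compound = one concentration, 16.5 µM, DMSO 1.26% | medium = HEPES-based buffer, pH 7.5 | timing = compound-enzyme preincubation 20 min, reaction 120 min, detection 60 min, 25 °C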
# MsrA activ conf – bovine MsrA activators, retest, confirmation, biochemical, absorbance, HTS; shares compounds with MsrA act; purified bovine MsrA, absorbance read-out; activation, % at 10.6 µM; 1,000 compounds, 12% hits; AID 602270, 2012; in the data active = activation above about 4%;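 note: enzyme coupled to thioredoxin and thioredoxin reductase with NADPH; 0% = vehicle wells and 100% = reference activator wells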
# Active calls of the source: *; x = no result shown.
SMILES,MsrA inh,MsrA act,ASAP1 inh,ARFGAP1 inhibitor,MsrA activ conf
CN(C(=O)c1cccc(NC(=O)Cc2cccc(NC(=O)C3CCN(C(=O)c4ccccc4)CC3)c2)c1)C1CC1,-1.1,8.7*,9.5,-9.0,-0.6
CCCNC(=O)C1(C)CCCN(Cc2ccc(-n3ccnc3)cc2)C1 (configuration not stated),-0.5,-3.2,3.0,2.3,x
CCOc1cc(/C=N/NC(=O)COc2ccccc2C)ccc1OC(=O)c1cccs1,0.2,-8.6,-10.3,10.4,x
C#CCOCCOCCOCCNc1nc(N2CCN(C(=O)[C@H]([C@@H](C)CC)n3cc(CCC(=O)O)nn3)CC2)nc(N2CCN(C(=O)[C@H](C)n3cc(CCCN=C(N)N)nn3)CC2)n1,0.5,-1.8,4.8,4.9,x
Cc1cc(N2CCN(CC(C)(C)O)C[C@H]2C)ccc1N1CCN(CC(C)(C)O)[C@H](C)C1,-0.5,x,-4.1,1.7,x
COC(=O)c1cc(C)nc2c1c(C)nn2-c1ccccc1,0.0,13.0*,5.6,-7.4,0.6
CCCCOCC1CN(CCCC)S(=O)(=O)c2c(NCc3cc(OC)c(OC)c(OC)c3)cccc2O1 (configuration not stated),0.6,x,-11.5,-6.7,x
COc1cccc(C(c2sc3ncnn3c2O)N2CC(C)OC(C)C2)c1 (configuration not stated),1.2,8.1*,-11.1,-0.7,-2.9
O=C(OCCN1CCCCC1)C1(c2ccccc2)CCCC1,0.3,-4.3,-0.7,-9.7,x
CC(=O)Nc1ccc(NC(=O)C2CCN(S(C)(=O)=O)CC2)cc1,0.3,-3.9,-7.6,1.2,x
O=C(O)c1cc(-c2ccc(Cl)cc2)n[nH]1,-0.2,9.2*,-26.0,-0.2,-1.6
CC1(c2nnc(Cc3ccccc3)o2)CC(c2ccc(Cl)cc2)=NO1 (configuration not stated),0.6,-8.6,-1.6,-18.4,x
CC(C)NS(=O)(=O)c1ccc(NC(=O)C(C)OC(=O)C2CCC2)cc1 (configuration not stated),0.9,-2.6,6.3,-9.6,x
CC(NC(=O)Cn1cccc1C(=O)c1ccccc1)c1ccccc1 (configuration not stated),0.0,11.8*,6.3,14.8,-1.8
CCOc1ccccc1NC(=S)N1CCN(c2cccc(OC)c2)CC1,0.3,8.5*,0.4,7.5,-1.1
O=C1N=C(N2CCN(c3ccccc3)CC2)S/C1=C/c1cccs1,1.7,-6.2,-0.5,9.8,x
Cc1cc(=O)oc2c3c(cc(OCC(=O)NCC4CCC(C(=O)O)CC4)c12)OC(C)(C)CC3 (configuration not stated),2.1,-5.3,-9.4,-6.3,x
O=C(Nc1n[nH]c(=S)s1)c1ccco1,2.5,8.7*,6.9,-1.9,1.6
CCCCOC(=O)Cn1c(=O)c2c(nc3n2CCCCN3c2ccc(C)cc2)n(C)c1=O,-0.9,-3.1,4.5,-8.5,x
Cc1ccc2[nH]c(-c3ccccc3)cc(=O)c2c1,1.4,-2.5,0.7,-2.1,x
CC(=O)Oc1c(S(=O)(=O)c2ccccc2)c(C)nn1C(C)(C)C,-0.2,10.2*,3.7,-6.2,-2.4
Cc1cc(NC(=O)CCSc2nc(-c3ccco3)cc(C(F)(F)F)n2)n(-c2ccccc2)n1,0.0,17.6*,8.5,12.9,1.4
COC(=O)Cc1[nH]n(-c2nc3ccccc3s2)c(=O)c1C(C)=Nc1ccc(Cl)cc1,1.9,8.2*,3.7,-0.8,-1.3
CNc1cnn(-c2ccccc2)c(=O)c1Cl,0.3,-2.0,3.7,4.5,x
c1ccc(-n2cnc3cc(NCc4ccco4)ccc32)cc1,0.0,9.5*,14.3,10.1,1.1
COc1nccc(C(F)(F)F)c1C(=O)NC(=O)Nc1ccccc1,0.7,9.5*,6.5,16.0,1.6
O=C(NN=C1CCCCC1)Nc1ccccc1Cl,-0.7,-0.3,3.0,9.8,x
C=CCNC(=O)c1nc2ccccc2s1,-1.3,9.6*,-0.7,10.2,-0.8
COc1ccc(C2CC(c3cccs3)=Nc3ccccc3S2)cc1 (configuration not stated),2.8,10.1*,5.3,-1.4,-0.6
CCN(CC)c1ccc2nc3ccccc3[n+](CC)c2c1,x,33.6*,x,x,19.2*

# Source: PubChem (The Scripps Research Institute Molecular Screening Center)
